Results: ChEMBL document CHEMBL1125912, “Topically active carbonic anhydrase inhibitors. 4. [(Hydroxyalkyl)sulfonyl]benzene and [(hydroxyalkyl)sulfonyl]thiophenesulfonamides” (J Med Chem, 1991)
Converted amounts (≈) assume the structure as drawn.

Key:
Oryctolagus cuniculus [1] = test: Tested in vivo for the IOP (intraocular pressure) recovery after 50 uL dose of 2% concentration in albino rabbits.; format: functional, Eye
Method in brief: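 Conscious albino rabbits. Aqueous humor production was assessed indirectly by IOP recovery rate. A single bilateral 50-µL instillation of 2% (w/v) in 0.5% aqueous (hydroxyethyl)cellulose vehicle was given. Results are percent change from control, tested by Dunnett's two-tailed test (P<0.05).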

Oryctolagus cuniculus [2] = species: Oryctolagus cuniculus; test: Maximum fall in IOP after 50 microL dose of 0.5% concentration in alpha-CT rabbit model.; format: functional
Method in brief: (§1)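 Alpha-chymotrypsinized rabbit model of ocular hypertension. Single 50-µL bilateral instillation of a 0.5% (w/v) solution in 0.5% aqueous (hydroxyethyl)cellulose vehicle. Read-out is the fall in IOP.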

[3] = Dissociation constant (pKa) (determined in 30% EtOH/water); format: physicochemical
[4] = Solubility (buffer pH 7.4); format: physicochemical; settings: read-out: S
Method in brief: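 Solubility in 50 mM phosphate buffer, pH 7.4.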

[5] = Partition coefficient (pH 7.4); format: ADME; settings: octanol/water
Method in brief: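 1-Octanol/phosphate buffer partition at pH 7.4 and 0.1 ionic strength. The compound was equilibrated between the phases and the concentration in each phase was measured by UV spectrophotometry.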

Carbonic anhydrase 2 = Carbonic anhydrase 2 (Homo sapiens, UniProt P00918); test: Inhibitory activity against human carbonic anhydrase II using pH stat assay; format: functional; settings: read-out: I50
Oryctolagus cuniculus [6] = species: Oryctolagus cuniculus; test: Maximum fall in IOP after 50 uL dose of 0.5% concentration in alpha-CT rabbit model; format: functional; method in brief: as §1
Oryctolagus cuniculus [7] = species: Oryctolagus cuniculus; test: Maximum fall in IOP after 50 uL dose of 0.5% concentration in alpha-CT rabbit model.; format: functional; method in brief: as §1
Oryctolagus cuniculus [8] = species: Oryctolagus cuniculus; test: Maximum fall in IOP after 50uL dose of 0.5% concentration in alpha-CT rabbit model; ns = 'no significant statistical change'; format: functional, organism-based; method in brief: as §1

Structure (SMILES)	pKa [3]	solubility [4]	D [5]	IC50 (Carbonic anhydrase 2)	Change from control (Oryctolagus cuniculus [1])	Max fall in IOP (Oryctolagus cuniculus [2])	Max fall in IOP (Oryctolagus cuniculus [6])	Max fall in IOP (Oryctolagus cuniculus [7])	Max fall in IOP (Oryctolagus cuniculus [8])
CC(=O)Oc1ccc2cc(S(N)(=O)=O)sc2c1	–	–	–	–	-43%	-5.5 mmHg	–	–	–
NS(=O)(=O)c1ccc(SCCO)cc1	9.27	3500 µg/mL (≈ 15 mM)	2.3	–	–	–	–	–	–
NS(=O)(=O)c1ccc(SCCCO)cc1	10.2	1400 µg/mL (≈ 5.66 mM)	6.25	20 nM	–	–	–	–	–
NS(=O)(=O)c1ccc(CCCO)cc1	10.2	20000 µg/mL (≈ 92.9 mM)	1.48	64 nM	–	–	–	–	–
CC(=O)OCCCCCc1ccc(S(N)(=O)=O)cc1	10.3	1200 µg/mL (≈ 4.21 mM)	73	–	-33%	–	–	-6.4 mmHg	–
NS(=O)(=O)c1ccc(SCCCO)c(F)c1	9.64	900 µg/mL (≈ 3.39 mM)	9.8	3.5 nM	-30%	–	-3.6 mmHg	–	–
NS(=O)(=O)c1ccc(SCCCO)c(C(=O)O)c1	9.94	8800 µg/mL (≈ 30.2 mM)	0.01	10000 nM	–	–	–	–	–
CC(C)(O)CCS(=O)(=O)c1ccc(S(N)(=O)=O)cc1	9.28	3500 µg/mL (≈ 11.4 mM)	0.82	25 nM	–	–	–	–	–
NS(=O)(=O)c1ccc(SCCCCO)c(F)c1	9.82	1000 µg/mL (≈ 3.58 mM)	19	1.5 nM	–	–	–	–	–
CC(=O)OCCCc1ccc(S(N)(=O)=O)cc1	10.2	1600 µg/mL (≈ 6.22 mM)	9.6	–	-18%	-4.5 mmHg	–	–	–
NS(=O)(=O)c1cc2ccc(O)cc2s1	–	–	–	–	-31%	-5.4 mmHg	–	–	–
NS(=O)(=O)c1ccc(SCCCO)c([N+](=O)[O-])c1	9.38	100 µg/mL (≈ 0.342 mM)	9.1	23 nM	–	–	–	–	–
NS(=O)(=O)c1ccc(S(=O)(=O)CCCO)c(C(=O)O)c1	9.28	53000 µg/mL (≈ 164 mM)	0.002	900 nM	–	–	–	–	–
NS(=O)(=O)c1ccc(SCCCCO)cc1	10.2	800 µg/mL (≈ 3.06 mM)	8.48	9 nM	–	–	–	–	–
NS(=O)(=O)c1ccc(CCCCCO)cc1	10.3	2600 µg/mL (≈ 10.7 mM)	11	8 nM	-38%	–	–	–	–
CC(=O)OCCCCc1ccc(S(N)(=O)=O)cc1	10.5	8000 µg/mL (≈ 29.5 mM)	–	–	–	–	–	–	–
NS(=O)(=O)c1ccc(S(=O)(=O)CCCO)c([N+](=O)[O-])c1	8	800 µg/mL (≈ 2.47 mM)	0.9	–	–	–	–	–	–
CC(C)(O)CCSc1ccc(S(N)(=O)=O)cc1	10	400 µg/mL (≈ 1.45 mM)	25.2	20 nM	-51%	–	–	–	No significance
NS(=O)(=O)c1ccc(SCCCCCO)cc1	9.25	600 µg/mL (≈ 2.18 mM)	10.9	4.3 nM	–	–	–	–	–
NS(=O)(=O)c1ccc(S(=O)(=O)CCO)cc1	9.38	6600 µg/mL (≈ 24.9 mM)	0.14	24 nM	-41%	–	–	-10.8 mmHg	–
NS(=O)(=O)c1ccc(S(=O)(=O)CCCCO)cc1	9.6	2100 µg/mL (≈ 7.16 mM)	0.25	7 nM	–	–	–	–	–
NS(=O)(=O)c1ccc(CCCCO)cc1	10.3	14700 µg/mL (≈ 64.1 mM)	3.7	15 nM	–	–	–	–	–
NS(=O)(=O)c1ccc(S(=O)(=O)CCCO)cc1	8.98	7200 µg/mL (≈ 25.8 mM)	0.23	12 nM	-37%	–	–	–	No significance
NS(=O)(=O)c1ccc(S(=O)(=O)CC(O)CO)cc1 (stereo not drawn)	9.35	14900 µg/mL (≈ 50.5 mM)	–	–	–	–	–	–	–

Second part, led by results:

pKa [3]	solubility [4]	D [5]	IC50 (Carbonic anhydrase 2)	Structure (SMILES)	Change from control (Oryctolagus cuniculus [1])	Max fall in IOP (Oryctolagus cuniculus [2])	Max fall in IOP (Oryctolagus cuniculus [6])	Max fall in IOP (Oryctolagus cuniculus [7])	Max fall in IOP (Oryctolagus cuniculus [8])
–	–	–	20 nM	NS(=O)(=O)c1ccc(CCCO)c(F)c1	–	–	–	–	–
9.2	33400 µg/mL (≈ 103 mM)	0.34	30 nM	COC(=O)c1cc(S(N)(=O)=O)ccc1S(=O)(=O)CCO	-24%	–	-6.3 mmHg	–	–
9.46	49000 µg/mL (≈ 205 mM)	2.4	30 nM	NS(=O)(=O)c1ccc(SCCO)s1	–	–	–	–	–
9.45	280 µg/mL (≈ 0.994 mM)	39	9 nM	NS(=O)(=O)c1ccc(SCCCO)c(Cl)c1	–	–	–	–	–
10.4	9300 µg/mL (≈ 33.5 mM)	0.01	–	NS(=O)(=O)c1ccc(SCCO)c(C(=O)O)c1	–	–	–	–	–
8.65	22000 µg/mL (≈ 81.1 mM)	0.29	6 nM	NS(=O)(=O)c1ccc(S(=O)(=O)CCO)s1	–	–	–	–	–
8.67	9900 µg/mL (≈ 33.1 mM)	0.46	2.3 nM	NS(=O)(=O)c1ccc(S(=O)(=O)CCCCO)s1	–	–	–	–	–
8.05	920 µg/mL (≈ 2.81 mM)	1.47	5 nM	CC(=O)OCCCS(=O)(=O)c1ccc(S(N)(=O)=O)s1	–	–	–	–	–
9.76	6000 µg/mL (≈ 23.9 mM)	5.3	9 nM	NS(=O)(=O)c1ccc(SCCO)c(F)c1	-34%	–	–	–	No significance
8.32	14600 µg/mL (≈ 51.2 mM)	0.44	6 nM	NS(=O)(=O)c1ccc(S(=O)(=O)CCCO)s1	–	–	–	–	–
8.1	970 µg/mL (≈ 2.71 mM)	0.72	4.5 nM	COCC(=O)OCCCS(=O)(=O)c1ccc(S(N)(=O)=O)s1	–	–	–	–	–
9.15	8400 µg/mL (≈ 28.5 mM)	0.33	23 nM	Nc1cc(S(N)(=O)=O)ccc1S(=O)(=O)CCCO	–	–	–	–	–
9.02	6600 µg/mL (≈ 22.2 mM)	0.39	4.5 nM	NS(=O)(=O)c1ccc(S(=O)(=O)CCCO)c(F)c1	-43%	–	-6.2 mmHg	–	–
9.3	–	0.45	18 nM	CC(C)CNCCCS(=O)(=O)c1ccc(S(N)(=O)=O)s1	–	–	–	–	–
9.42	500 µg/mL (≈ 1.8 mM)	2.4	21 nM	NS(=O)(=O)c1ccc(SCCO)c([N+](=O)[O-])c1	–	–	–	–	–
9.32	9500 µg/mL (≈ 37.5 mM)	7	10 nM	NS(=O)(=O)c1ccc(SCCCO)s1	–	–	–	–	–
9.5	13200 µg/mL (≈ 47.1 mM)	0.25	51 nM	Nc1cc(S(N)(=O)=O)ccc1S(=O)(=O)CCO	–	–	–	–	–
8.2	–	–	–	NS(=O)(=O)c1cc2c(s1)S(=O)(=O)CCC2O (stereo not drawn)	-40%	–	–	-6.9 mmHg	–
9.3	1300 µg/mL (≈ 4.26 mM)	5.5	700 nM	COC(=O)c1cc(S(N)(=O)=O)ccc1SCCCO	-30%	–	-4.5 mmHg	–	–
–	80 µg/mL (≈ 0.208 mM)	–	–	CC(C)COC(=O)OCCCS(=O)(=O)c1ccc(S(N)(=O)=O)s1	–	–	–	–	–
9.18	4300 µg/mL (≈ 13.8 mM)	0.55	4 nM	NS(=O)(=O)c1ccc(S(=O)(=O)CCCCO)c(F)c1	–	–	–	–	–
8.9	1500 µg/mL (≈ 4.45 mM)	0.5	20 nM	COC(=O)c1cc(S(N)(=O)=O)ccc1S(=O)(=O)CCCO	–	–	–	–	–
8.65	880 µg/mL (≈ 2.81 mM)	1.3	5.5 nM	CC(=O)OCCS(=O)(=O)c1ccc(S(N)(=O)=O)s1	–	–	–	–	–
9	3300 µg/mL (≈ 11.6 mM)	0.25	5 nM	NS(=O)(=O)c1ccc(S(=O)(=O)CCO)c(F)c1	-37%	–	–	–	No significance
9.5	9300 µg/mL (≈ 34.8 mM)	9	3 nM	NS(=O)(=O)c1ccc(SCCCCO)s1	–	–	–	–	–
